Measured values as given in ChEMBL document CHEMBL5661979, “Pharmacological inhibition of BMK1 suppresses tumor growth through promyelocytic leukemia protein” (Cancer Cell, 2010).

Assays:
[1] = target: Serine/threonine-protein kinase A-Raf (Homo sapiens, UniProt P10398); assay: Inhibition of ARAF in human HeLa cells lysate pre incubated for 15 mins followed by ATP acyl phosphate probe addition and measured after 10 mins by LC-MS/MS analysis; type: subcellular
Outline: (§1)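 KiNativ-type profiling in HeLa lysate (5 mg/mL total protein). Lysate preincubated 15 min with inhibitor at 50, 10, 2, 0.8 or 0 μM, then ATP or ADP acylphosphate probe added (5 μM final) for 10 min. Reaction stopped with urea and analysed by targeted MS, using up to four fragment ions per kinase peptide-probe conjugate. % inhibition calculated against untreated lysate. Duplicate reactions.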

[2] = target: Cyclin-dependent kinase 13 (Homo sapiens, UniProt Q14004); assay: Inhibition of CHED in human HeLa cells lysate pre incubated for 15 mins followed by ATP acyl phosphate probe addition and measured after 10 mins by LC-MS/MS analysis; type: subcellular
Outline: (§2)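 KiNativ profiling in HeLa lysate (5 mg/mL total protein). Lysate incubated 15 min with inhibitor at 50, 10, 2, 0.8 or 0 μM. ATP or ADP acylphosphate probe then added (5 μM final) and reacted 10 min. Reaction stopped with urea and analysed by targeted MS, using up to four fragment ions per kinase peptide-probe conjugate. % inhibition taken against untreated lysate. Run in duplicate.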

[3] = Inhibition of PKD1/2 in human HeLa cells lysate pre incubated for 15 mins followed by ATP acyl phosphate probe addition and measured after 10 mins by LC-MS/MS analysis; type: subcellular
[4] = target: Cyclin-dependent kinase 5 (Homo sapiens, UniProt Q00535); assay: Inhibition of CDK5 in human HeLa cells lysate pre incubated for 15 mins followed by ADP acyl phosphate probe addition and measured after 10 mins by LC-MS/MS analysis; type: subcellular; outline: as §2
[5] = target: Mitogen-activated protein kinase kinase kinase 2 (Homo sapiens) (UniProt Q9Y2U5); assay: Inhibition of MAP3K2 in human HeLa cells lysate at 50 uM pre incubated for 15 mins followed by ADP acyl phosphate probe addition and measured after 10 mins by LC-MS/MS analysis relative to control; type: subcellular; conditions: time 25.0 min
[6] = target: T1, Dual specificity mitogen-activated protein kinase kinase 4 (Homo sapiens) (UniProt P45985); assay: Inhibition of MAP2K4 in human HeLa cells lysate at 50 uM pre incubated for 15 mins followed by ADP acyl phosphate probe addition and measured after 10 mins by LC-MS/MS analysis relative to control; type: subcellular; conditions: time 25.0 min
T1 sequence (whole entry): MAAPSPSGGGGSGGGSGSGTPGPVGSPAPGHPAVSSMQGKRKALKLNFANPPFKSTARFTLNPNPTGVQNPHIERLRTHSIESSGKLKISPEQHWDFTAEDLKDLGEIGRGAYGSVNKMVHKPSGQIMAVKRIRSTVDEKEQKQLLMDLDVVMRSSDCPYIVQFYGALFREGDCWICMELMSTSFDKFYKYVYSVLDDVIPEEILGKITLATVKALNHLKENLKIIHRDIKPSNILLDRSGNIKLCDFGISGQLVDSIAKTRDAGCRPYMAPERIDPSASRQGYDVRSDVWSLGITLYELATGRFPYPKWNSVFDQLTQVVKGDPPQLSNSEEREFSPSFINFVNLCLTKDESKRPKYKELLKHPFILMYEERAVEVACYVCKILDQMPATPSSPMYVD

[7] = Inhibition of PCTAIRE2/ICK in human HeLa cells lysate at 10 uM pre incubated for 15 mins followed by ADP acyl phosphate probe addition and measured after 10 mins by LC-MS/MS analysis relative to control; conditions: 25 min, condition cancer
[8] = target: Dual specificity mitogen-activated protein kinase kinase; MEK1/2 (Homo sapiens, UniProt P36507+Q02750); assay: Inhibition of MAP2K1/MAP2K2in human HeLa cells lysate at 10 uM pre incubated for 15 mins followed by ADP acyl phosphate probe addition and measured after 10 mins by LC-MS/MS analysis relative to control; type: subcellular; conditions: time 25.0 min
[9] = target: Ribosomal protein S6 kinase beta-2 (Homo sapiens, UniProt Q9UBS0); assay: Inhibition of P70S6KB in human HeLa cells lysate at 50 uM pre incubated for 15 mins followed by ATP acyl phosphate probe addition and measured after 10 mins by LC-MS/MS analysis relative to control; type: subcellular; conditions: time 25.0 min
[10] = target: Calcium/calmodulin-dependent protein kinase type 1D (Homo sapiens, UniProt Q8IU85); assay: Inhibition of CAMK1d in human HeLa cells lysate at 50 uM pre incubated for 15 mins followed by ATP acyl phosphate probe addition and measured after 10 mins by LC-MS/MS analysis relative to control; type: subcellular; conditions: time 25.0 min; outline: as §1
[11] = target: Tyrosine-protein kinase ABL (Homo sapiens, UniProt P00519+P42684); assay: Inhibition of ABL1/2 in human HeLa cells lysate at 10 uM pre incubated for 15 mins followed by ATP acyl phosphate probe addition and measured after 10 mins by LC-MS/MS analysis relative to control; type: subcellular; conditions: time 25.0 min
Outline: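 HeLa cell lysates (5 mg/mL total protein) were preincubated with inhibitor at 0, 0.8, 2, 10 or 50 μM for 15 min. ATP or ADP acylphosphate probe was then added (5 μM final) for 10 min, and reactions were stopped with urea. Up to four fragment ions per kinase probe-peptide were quantified by targeted MS. % inhibition was taken relative to untreated lysate. Run in duplicate.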

[12] = target: Serine/threonine-protein kinase ATR (Homo sapiens, UniProt Q13535); assay: Inhibition of ATR in human HeLa cells lysate at 2 uM pre incubated for 15 mins followed by ATP acyl phosphate probe addition and measured after 10 mins by LC-MS/MS analysis relative to control; type: subcellular; conditions: time 25.0 min; outline: as §1
[13] = target: T2, Aurora kinase A (Homo sapiens) (UniProt O14965); assay: Inhibition of AurA in human HeLa cells lysate at 2 uM pre incubated for 15 mins followed by ATP acyl phosphate probe addition and measured after 10 mins by LC-MS/MS analysis relative to control; type: subcellular; conditions: time 25.0 min; outline: as §1
T2 sequence (whole entry): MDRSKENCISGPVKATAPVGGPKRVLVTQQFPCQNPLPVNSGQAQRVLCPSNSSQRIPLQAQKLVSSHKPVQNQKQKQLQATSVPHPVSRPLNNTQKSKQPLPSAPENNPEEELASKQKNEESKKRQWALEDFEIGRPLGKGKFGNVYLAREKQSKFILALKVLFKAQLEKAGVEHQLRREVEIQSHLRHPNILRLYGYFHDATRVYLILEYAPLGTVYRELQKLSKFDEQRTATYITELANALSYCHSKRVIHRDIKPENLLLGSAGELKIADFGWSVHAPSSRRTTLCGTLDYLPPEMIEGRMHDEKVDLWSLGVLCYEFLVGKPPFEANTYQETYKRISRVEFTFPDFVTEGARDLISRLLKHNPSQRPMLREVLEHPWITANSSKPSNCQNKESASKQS

[14] = target: Eukaryotic elongation factor 2 kinase (Homo sapiens) (UniProt O00418); assay: Inhibition of EEF2K in human HeLa cells lysate at 2 uM pre incubated for 15 mins followed by ATP acyl phosphate probe addition and measured after 10 mins by LC-MS/MS analysis relative to control; type: subcellular; conditions: time 25.0 min
[15] = Toxicity in C57Bl/6 mouse assessed as distress effect at 50 mg/kg, ip for 14 days; type: organism-based; conditions: in vivo, 336 h, time 14 day
[16] = Toxicity in C57Bl/6 mouse assessed as effect on sodium level at 50 mg/kg, ip for 14 days (reference value: 156 mM); type: organism-based; conditions: in vivo, 336 h, time 14 day

Chain of Serine/threonine-protein kinase A-Raf (P10398 whole entry, the tested form may be a part): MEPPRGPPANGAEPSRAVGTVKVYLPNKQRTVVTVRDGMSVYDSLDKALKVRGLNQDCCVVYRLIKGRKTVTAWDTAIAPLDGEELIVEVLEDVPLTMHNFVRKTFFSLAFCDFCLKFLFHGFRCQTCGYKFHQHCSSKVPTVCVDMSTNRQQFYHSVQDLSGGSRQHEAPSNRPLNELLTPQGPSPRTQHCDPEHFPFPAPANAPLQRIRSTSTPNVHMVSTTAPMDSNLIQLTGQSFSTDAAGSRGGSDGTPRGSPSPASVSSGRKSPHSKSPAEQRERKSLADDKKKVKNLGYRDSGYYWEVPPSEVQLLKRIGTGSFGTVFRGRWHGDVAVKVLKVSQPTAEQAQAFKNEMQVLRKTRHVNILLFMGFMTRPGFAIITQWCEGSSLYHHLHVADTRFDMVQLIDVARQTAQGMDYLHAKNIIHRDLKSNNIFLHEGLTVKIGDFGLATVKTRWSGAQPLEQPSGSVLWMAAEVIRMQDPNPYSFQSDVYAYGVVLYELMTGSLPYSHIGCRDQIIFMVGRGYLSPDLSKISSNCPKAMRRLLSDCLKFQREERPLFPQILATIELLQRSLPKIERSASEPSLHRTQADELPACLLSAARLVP
Chain of Ribosomal protein S6 kinase beta-2 (Q9UBS0 whole entry): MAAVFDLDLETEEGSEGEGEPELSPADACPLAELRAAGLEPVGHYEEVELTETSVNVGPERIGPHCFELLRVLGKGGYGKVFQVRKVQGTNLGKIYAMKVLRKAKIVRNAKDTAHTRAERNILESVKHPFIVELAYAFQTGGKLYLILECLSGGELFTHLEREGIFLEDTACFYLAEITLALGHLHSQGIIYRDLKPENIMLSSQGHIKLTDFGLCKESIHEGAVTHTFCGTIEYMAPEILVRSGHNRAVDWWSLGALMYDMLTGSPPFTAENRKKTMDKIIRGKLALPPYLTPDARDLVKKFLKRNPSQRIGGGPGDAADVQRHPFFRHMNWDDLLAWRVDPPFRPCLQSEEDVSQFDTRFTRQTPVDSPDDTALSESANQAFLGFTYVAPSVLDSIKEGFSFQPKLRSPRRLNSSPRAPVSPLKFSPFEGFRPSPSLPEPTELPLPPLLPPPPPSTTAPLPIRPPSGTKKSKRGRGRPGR
Chain of Eukaryotic elongation factor 2 kinase (Homo sapiens) (O00418 whole entry): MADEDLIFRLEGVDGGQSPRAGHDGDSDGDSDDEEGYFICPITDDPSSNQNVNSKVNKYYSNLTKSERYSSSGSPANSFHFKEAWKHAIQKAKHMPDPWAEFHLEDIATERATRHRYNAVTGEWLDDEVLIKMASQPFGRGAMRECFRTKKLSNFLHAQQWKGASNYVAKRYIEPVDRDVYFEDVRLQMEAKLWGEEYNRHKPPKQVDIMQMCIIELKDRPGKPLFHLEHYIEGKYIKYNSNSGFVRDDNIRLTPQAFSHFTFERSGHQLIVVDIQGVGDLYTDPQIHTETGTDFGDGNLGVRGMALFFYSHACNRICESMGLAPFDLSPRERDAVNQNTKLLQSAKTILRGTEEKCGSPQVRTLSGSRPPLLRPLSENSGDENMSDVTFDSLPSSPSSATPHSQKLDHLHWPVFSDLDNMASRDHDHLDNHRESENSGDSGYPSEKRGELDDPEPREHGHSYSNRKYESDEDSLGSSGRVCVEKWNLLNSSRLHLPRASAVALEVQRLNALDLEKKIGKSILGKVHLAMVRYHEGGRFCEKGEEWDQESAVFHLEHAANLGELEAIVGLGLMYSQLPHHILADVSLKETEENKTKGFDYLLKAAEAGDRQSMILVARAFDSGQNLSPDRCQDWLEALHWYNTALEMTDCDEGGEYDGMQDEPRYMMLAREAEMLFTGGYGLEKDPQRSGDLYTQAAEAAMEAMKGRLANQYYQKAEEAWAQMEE
Chain of Serine/threonine-protein kinase ATR (Q13535 whole entry, looked up): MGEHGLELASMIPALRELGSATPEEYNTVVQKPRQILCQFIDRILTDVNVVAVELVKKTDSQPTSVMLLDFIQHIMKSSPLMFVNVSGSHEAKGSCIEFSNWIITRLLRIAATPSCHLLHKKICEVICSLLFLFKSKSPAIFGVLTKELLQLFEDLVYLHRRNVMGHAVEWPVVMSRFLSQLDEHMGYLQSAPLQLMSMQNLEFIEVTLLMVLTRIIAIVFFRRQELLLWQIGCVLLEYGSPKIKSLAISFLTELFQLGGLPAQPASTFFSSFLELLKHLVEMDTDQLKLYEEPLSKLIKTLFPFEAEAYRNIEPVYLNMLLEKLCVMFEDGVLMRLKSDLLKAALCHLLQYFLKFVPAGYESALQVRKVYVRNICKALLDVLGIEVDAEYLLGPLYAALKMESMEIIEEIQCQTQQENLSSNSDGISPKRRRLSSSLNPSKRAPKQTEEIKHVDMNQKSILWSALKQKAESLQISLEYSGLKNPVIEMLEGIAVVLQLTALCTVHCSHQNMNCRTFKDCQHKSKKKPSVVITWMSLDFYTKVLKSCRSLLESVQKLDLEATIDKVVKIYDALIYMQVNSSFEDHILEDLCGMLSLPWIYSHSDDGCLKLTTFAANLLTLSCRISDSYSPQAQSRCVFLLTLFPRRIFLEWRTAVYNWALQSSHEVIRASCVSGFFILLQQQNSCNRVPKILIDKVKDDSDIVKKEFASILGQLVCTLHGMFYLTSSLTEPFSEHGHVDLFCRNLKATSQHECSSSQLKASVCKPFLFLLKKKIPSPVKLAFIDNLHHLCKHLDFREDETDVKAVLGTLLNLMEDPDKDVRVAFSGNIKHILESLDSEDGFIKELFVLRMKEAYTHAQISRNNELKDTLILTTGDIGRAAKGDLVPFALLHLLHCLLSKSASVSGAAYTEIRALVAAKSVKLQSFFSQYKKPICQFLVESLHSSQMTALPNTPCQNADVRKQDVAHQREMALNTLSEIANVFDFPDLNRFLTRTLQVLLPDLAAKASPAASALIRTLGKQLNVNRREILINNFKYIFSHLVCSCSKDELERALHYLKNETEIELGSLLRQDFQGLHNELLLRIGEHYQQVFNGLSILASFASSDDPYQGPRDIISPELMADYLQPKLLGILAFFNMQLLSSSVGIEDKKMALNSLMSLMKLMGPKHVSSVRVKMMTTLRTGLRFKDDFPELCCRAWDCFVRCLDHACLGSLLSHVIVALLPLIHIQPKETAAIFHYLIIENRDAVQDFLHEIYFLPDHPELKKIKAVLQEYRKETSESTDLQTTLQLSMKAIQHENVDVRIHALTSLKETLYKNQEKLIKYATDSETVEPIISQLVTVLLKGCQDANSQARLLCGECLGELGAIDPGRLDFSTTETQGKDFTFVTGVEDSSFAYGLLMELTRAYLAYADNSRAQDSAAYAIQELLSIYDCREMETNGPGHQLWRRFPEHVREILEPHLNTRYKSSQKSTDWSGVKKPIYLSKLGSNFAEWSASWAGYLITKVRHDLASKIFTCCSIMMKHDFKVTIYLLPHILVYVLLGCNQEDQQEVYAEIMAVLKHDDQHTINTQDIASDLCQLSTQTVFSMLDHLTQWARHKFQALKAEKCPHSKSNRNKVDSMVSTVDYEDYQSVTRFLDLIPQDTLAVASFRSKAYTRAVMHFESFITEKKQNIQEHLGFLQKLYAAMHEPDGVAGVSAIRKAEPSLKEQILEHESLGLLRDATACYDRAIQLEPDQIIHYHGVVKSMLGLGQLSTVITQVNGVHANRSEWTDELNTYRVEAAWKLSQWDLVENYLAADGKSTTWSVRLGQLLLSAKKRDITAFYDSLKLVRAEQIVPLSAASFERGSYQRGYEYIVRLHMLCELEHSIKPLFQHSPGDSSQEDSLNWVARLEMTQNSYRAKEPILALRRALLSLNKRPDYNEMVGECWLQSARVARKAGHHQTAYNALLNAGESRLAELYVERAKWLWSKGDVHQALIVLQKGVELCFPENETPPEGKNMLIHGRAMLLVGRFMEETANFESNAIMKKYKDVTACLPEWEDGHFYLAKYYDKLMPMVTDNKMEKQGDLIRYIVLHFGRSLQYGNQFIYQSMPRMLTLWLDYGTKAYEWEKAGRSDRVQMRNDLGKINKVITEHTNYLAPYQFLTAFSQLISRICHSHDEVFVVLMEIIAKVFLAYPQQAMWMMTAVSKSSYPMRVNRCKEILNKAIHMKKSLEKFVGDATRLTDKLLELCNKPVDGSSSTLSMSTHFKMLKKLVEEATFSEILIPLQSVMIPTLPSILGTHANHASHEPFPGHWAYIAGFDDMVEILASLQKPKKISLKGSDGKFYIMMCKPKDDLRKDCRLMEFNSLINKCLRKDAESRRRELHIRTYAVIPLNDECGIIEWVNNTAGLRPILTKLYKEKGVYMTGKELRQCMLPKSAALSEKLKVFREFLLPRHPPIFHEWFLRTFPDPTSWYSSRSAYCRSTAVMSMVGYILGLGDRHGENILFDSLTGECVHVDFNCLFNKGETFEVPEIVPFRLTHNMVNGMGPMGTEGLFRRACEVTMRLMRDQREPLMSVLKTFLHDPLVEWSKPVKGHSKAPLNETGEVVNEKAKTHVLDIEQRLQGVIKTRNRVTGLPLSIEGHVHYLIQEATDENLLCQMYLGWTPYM
Chain of Calcium/calmodulin-dependent protein kinase type 1D (Q8IU85 whole entry, looked up): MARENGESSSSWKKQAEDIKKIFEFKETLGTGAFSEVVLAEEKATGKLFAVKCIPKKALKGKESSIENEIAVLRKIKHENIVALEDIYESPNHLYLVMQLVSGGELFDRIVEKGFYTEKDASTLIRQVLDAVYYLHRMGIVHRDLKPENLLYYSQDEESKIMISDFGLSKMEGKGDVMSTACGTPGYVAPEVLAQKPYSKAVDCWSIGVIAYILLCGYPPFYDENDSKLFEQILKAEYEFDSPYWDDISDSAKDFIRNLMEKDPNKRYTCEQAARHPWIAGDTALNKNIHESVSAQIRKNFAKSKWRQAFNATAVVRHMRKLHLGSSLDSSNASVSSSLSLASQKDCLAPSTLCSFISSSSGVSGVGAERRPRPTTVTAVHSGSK

Compound `CCOc1cc(N2CCC(O)CC2)ccc1Nc1ncc2c(n1)N(C)c1ccccc1C(=O)N2C` has an IC50 [1] of over 50 µM, an IC50 [2] of over 50 µM and an IC50 [3] of over 50 µM. It also gave an IC50 [4] of over 50 µM, an inhibition [5] of 3.7% and an inhibition [6] of 3.1%. For the same compound, the inhibition at 10 µM [7] was -0.9%, the inhibition [8] was -2.3% and the inhibition [9] was 3%. For the same compound, the inhibition [10] was -3.1%, the inhibition [11] was 1.7% and the inhibition [12] was 25.9%. The inhibition [13] was 7.2%, the inhibition [14] was 1.5% and the Activity [15] was “Non-Toxic”. It also gave an Activity [16] of 143 mM.
